Measurements published in ChEMBL document CHEMBL1932986, “Synthesis and in vitro antimycobacterial activity of compounds derived from (R)- and (S)-2-amino-1-butanol - The crucial role of the configuration” (Eur J Med Chem, 2012).
Converted amounts (≈) assume the structure as drawn. The source made the active and inactive calls. No cut-off for these calls is given here.

What was measured:
[1] = system: Priestia megaterium; assay: Antibacterial activity against Bacillus megaterium NRRL 1353895 at 50 mg/ml after 24 hrs by agar diffusion test; format: functional; settings: NRRL 1353895, 24 h, read-out: DIZ
Procedure, shortened: (§1)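 Agar diffusion: wells in agar filled with […] DMSO solution of compound at various concentrations; diameter of clear zone around application point measured. Bacteria grown 24 h at 37 °C on nutrient agar. Compounds first screened at 50 mg/ml; those active then tested at lower concentrations. Bracketed value = lowest concentration (mg/ml) giving zone >11 mm, reported only if activity retained at ≤1.25 mg/ml.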

[2] = system: Candida tropicalis; assay: Antifungal activity against Candida tropicalis ATCC 20336 assessed as concentration required to produce >11 mm of zone of inhibition after 72 hrs by agar diffusion test; format: functional
Procedure, shortened: (§2)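 Agar diffusion: yeasts grown on yeast peptone dextrose agar and fungi on potato dextrose agar. Wells are filled with […] of compound solution in DMSO at various concentrations, and the clear-zone diameter is measured. Bracketed values give the lowest concentration (mg/ml) that produces a zone >11 mm. A first screen is run at 50 mg/ml.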

[3] = system: Bacillus cereus; assay: Antibacterial activity against Bacillus cereus ATCC 11778 at 2 mg/ml after 24 hrs by agar diffusion test; format: functional, organism-based; procedure, shortened: as §1
[4] = system: Bacillus subtilis; assay: Antibacterial activity against Bacillus subtilis ATCC 6633 at 50 mg/ml after 24 hrs by agar diffusion test; format: functional; settings: ATCC 6633, 24 h, read-out: DIZ; procedure, shortened: as §1
[5] = system: Micrococcus luteus; assay: Antibacterial activity against Sarcina lutea ATCC 9341 at 50 mg/ml after 24 hrs by agar diffusion test; format: functional; settings: ATCC 9341, 24 h, read-out: DIZ
Procedure, shortened: (§3)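 Agar diffusion: bacteria grown 24 h at 37 °C on nutrient agar. Wells in the agar are filled with […] of compound solution in DMSO at various concentrations. The diameter of the clear zone around the application point is measured. Bracketed values give the lowest concentration (mg/ml) that produces a zone >11 mm. A first screen is run at 50 mg/ml.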

[6] = system: Bacillus subtilis; assay: Antibacterial activity against Bacillus subtilis ATCC 6633 assessed as concentration required to produce >11 mm of zone of inhibition after 24 hrs by agar diffusion test; format: functional; procedure, shortened: as §1
[7] = system: Acinetobacter johnsonii; assay: Antibacterial activity against Acinetobacter johnsonii ATCC 17909 at 2 mg/ml after 24 hrs by agar diffusion test; format: functional; procedure, shortened: as §1
[8] = system: Bacillus mycoides; assay: Antibacterial activity against Bacillus mycoides DSMZ 274 at 50 mg/ml after 24 hrs by agar diffusion test; format: functional; settings: DSMZ 274, 24 h, read-out: DIZ; procedure, shortened: as §1
[9] = system: Bacillus; assay: Antibacterial activity against Bacillus idosus B 241 at 2 mg/ml after 24 hrs by agar diffusion test; format: functional, organism-based; procedure, shortened: as §1
[10] = system: Bacillus; assay: Antibacterial activity against Bacillus idosus B 241 assessed as concentration required to produce >11 mm of zone of inhibition after 24 hrs by agar diffusion test; format: functional; procedure, shortened: as §1
[11] = system: Mycobacterium tuberculosis; assay: Antimycobacterial activity against Mycobacterium tuberculosis H37Rv after 45 days; format: functional
Procedure, shortened: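 Canetti proportion method. Compound in DMSO is added to Löwenstein–Jensen egg medium before coagulation (30 min, 85 °C), tested at three levels plus a lower one where needed. Tubes are inoculated with H37Rv at 10⁵ cells/ml and incubated 45 days at 37 °C. Colony counts versus drug-free control give percentage inhibition.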

[12] = system: Penicillium chrysogenum; assay: Antifungal activity against Penicillium chrysogenum CECT 2802 at 2 mg/ml after 72 hrs by agar diffusion test; format: functional, organism-based; procedure, shortened: as §2
[13] = system: Candida tropicalis; assay: Antifungal activity against Candida tropicalis ATCC 20336 at 50 mg/ml after 72 hrs by agar diffusion test; format: functional; settings: ATCC 20336, 72 h, read-out: DIZ; procedure, shortened: as §2
[14] = system: Bacillus mycoides; assay: Antibacterial activity against Bacillus mycoides DSMZ 274 at 2 mg/ml after 24 hrs by agar diffusion test; format: functional, organism-based; procedure, shortened: as §1
[15] = system: Staphylococcus aureus; assay: Antibacterial activity against Staphylococcus aureus NRRL B 313 assessed as concentration required to produce >11 mm of zone of inhibition after 24 hrs by agar diffusion test; format: functional; procedure, shortened: as §3
[16] = system: Candida tropicalis; assay: Antifungal activity against Candida tropicalis ATCC 20336 at 2 mg/ml after 72 hrs by agar diffusion test; format: functional, organism-based; procedure, shortened: as §2
[17] = system: Saccharomyces cerevisiae; assay: Antifungal activity against Saccharomyces cerevisiae ATCC 9763 at 2 mg/ml after 72 hrs by agar diffusion test; format: functional, organism-based; procedure, shortened: as §2
[18] = system: Saccharomyces cerevisiae; assay: Antifungal activity against Saccharomyces cerevisiae ATCC 9763 at 50 mg/ml after 72 hrs by agar diffusion test; format: functional; settings: ATCC 9763, 72 h, read-out: DIZ; procedure, shortened: as §2
[19] = system: Priestia megaterium; assay: Antibacterial activity against Bacillus megaterium NRRL 1353895 assessed as concentration required to produce >11 mm of zone of inhibition after 24 hrs by agar diffusion test; format: functional; procedure, shortened: as §1
[20] = system: Micrococcus luteus; assay: Antibacterial activity against Sarcina lutea ATCC 9341 at 2 mg/ml after 24 hrs by agar diffusion test; format: functional, organism-based; procedure, shortened: as §1
[21] = system: Bacillus mycoides; assay: Antibacterial activity against Bacillus mycoides DSMZ 274 assessed as concentration required to produce >11 mm of zone of inhibition after 24 hrs by agar diffusion test; format: functional; procedure, shortened: as §1
[22] = system: Acinetobacter johnsonii; assay: Antibacterial activity against Acinetobacter johnsonii ATCC 17909 assessed as concentration required to produce >11 mm of zone of inhibition after 24 hrs by agar diffusion test; format: functional; procedure, shortened: as §1
[23] = system: Saccharomyces cerevisiae; assay: Antifungal activity against Saccharomyces cerevisiae ATCC 9763 assessed as concentration required to produce >11 mm of zone of inhibition after 72 hrs by agar diffusion test; format: functional; procedure, shortened: as §2
[24] = system: Bacillus subtilis; assay: Antibacterial activity against Bacillus subtilis ATCC 6633 at 2 mg/ml after 24 hrs by agar diffusion test; format: functional, organism-based; procedure, shortened: as §1
[25] = system: Acinetobacter johnsonii; assay: Antibacterial activity against Acinetobacter johnsonii ATCC 17909 at 50 mg/ml after 24 hrs by agar diffusion test; format: functional; settings: ATCC 17909, 24 h, read-out: DIZ; procedure, shortened: as §1
[26] = system: Escherichia coli; assay: Antibacterial activity against Escherichia coli ATCC 8739 assessed as concentration required to produce >11 mm of zone of inhibition after 24 hrs by agar diffusion test; format: functional; procedure, shortened: as §1
[27] = system: Staphylococcus aureus; assay: Antibacterial activity against Staphylococcus aureus NRRL B 313 at 50 mg/ml after 24 hrs by agar diffusion test; format: functional; settings: NRRL B 313, 24 h, read-out: DIZ; procedure, shortened: as §3
[28] = system: Micrococcus luteus; assay: Antibacterial activity against Micrococcus luteus ATCC 9631 at 2 mg/ml after 24 hrs by agar diffusion test; format: functional, organism-based; procedure, shortened: as §1
[29] = system: Staphylococcus aureus; assay: Antibacterial activity against Staphylococcus aureus NRRL B 313 at 2 mg/ml after 24 hrs by agar diffusion test; format: functional, organism-based; procedure, shortened: as §3
[30] = system: Micrococcus luteus; assay: Antibacterial activity against Micrococcus luteus ATCC 9631 at 50 mg/ml after 24 hrs by agar diffusion test; format: functional; settings: ATCC 9631, 24 h, read-out: DIZ; procedure, shortened: as §1
[31] = system: Bacillus cereus; assay: Antibacterial activity against Bacillus cereus ATCC 11778 assessed as concentration required to produce >11 mm of zone of inhibition after 24 hrs by agar diffusion test; format: functional; procedure, shortened: as §1
[32] = system: Penicillium chrysogenum; assay: Antifungal activity against Penicillium chrysogenum CECT 2802 at 50 mg/ml after 72 hrs by agar diffusion test; format: functional; settings: CECT 2802, 72 h, read-out: DIZ; procedure, shortened: as §2
[33] = system: Bacillus cereus; assay: Antibacterial activity against Bacillus cereus ATCC 11778 at 50 mg/ml after 24 hrs by agar diffusion test; format: functional; settings: ATCC 11778, 24 h, read-out: DIZ; procedure, shortened: as §1
[34] = system: Priestia megaterium; assay: Antibacterial activity against Bacillus megaterium NRRL 1353895 at 2 mg/ml after 24 hrs by agar diffusion test; format: functional, organism-based; procedure, shortened: as §1
[35] = system: Bacillus; assay: Antibacterial activity against Bacillus idosus B 241 at 50 mg/ml after 24 hrs by agar diffusion test; format: functional; settings: B 241, 24 h, read-out: DIZ; procedure, shortened: as §1
[36] = system: Escherichia coli; assay: Antibacterial activity against Escherichia coli ATCC 8739 at 2 mg/ml after 24 hrs by agar diffusion test; format: functional, organism-based; procedure, shortened: as §1
[37] = system: Escherichia coli; assay: Antibacterial activity against Escherichia coli ATCC 8739 at 50 mg/ml after 24 hrs by agar diffusion test; format: functional; settings: ATCC 8739, 24 h, read-out: DIZ; procedure, shortened: as §1

CC[C@H](CO)NCc1ccc2c(c1)Cc1ccccc1-2
zone of inhibition at 50000 µg/mL [1]: 16 mm
Activity [2]: 0.06 mg/mL
diameter of the inhibition zone (DIZ) [3]: inactive
zone of inhibition at 50000 µg/mL [4]: 18 mm
zone of inhibition at 50000 µg/mL [5]: 18 mm
Activity [6]: 1.25 mg/mL
diameter of the inhibition zone (DIZ) [7]: inactive
zone of inhibition at 50000 µg/mL [8]: 20 mm
diameter of the inhibition zone (DIZ) [9]: inactive
Activity [10]: 0.6 mg/mL
MIC [11]: 18.7 µM (≈ 5.01 µg/mL)
diameter of the inhibition zone (DIZ) [12]: inactive
zone of inhibition at 50000 µg/mL [13]: 21 mm
diameter of the inhibition zone (DIZ) [14]: inactive
Activity [15]: 1.25 mg/mL
diameter of the inhibition zone (DIZ) [16]: inactive
diameter of the inhibition zone (DIZ) [17]: inactive
zone of inhibition at 50000 µg/mL [18]: 20 mm
Activity [19]: 1.25 mg/mL
diameter of the inhibition zone (DIZ) [20]: inactive
Activity [21]: 1.25 mg/mL
Activity [22]: 1.25 mg/mL
Activity [23]: 1.25 mg/mL
diameter of the inhibition zone (DIZ) [24]: inactive
zone of inhibition at 50000 µg/mL [25]: 17 mm
Activity [26]: 1.25 mg/mL
zone of inhibition at 50000 µg/mL [27]: 17 mm
diameter of the inhibition zone (DIZ) [28]: inactive
diameter of the inhibition zone (DIZ) [29]: inactive
zone of inhibition at 50000 µg/mL [30]: 16 mm
Activity [31]: 1.25 mg/mL
zone of inhibition at 50000 µg/mL [32]: 30 mm
zone of inhibition at 50000 µg/mL [33]: 16 mm
diameter of the inhibition zone (DIZ) [34]: inactive
zone of inhibition at 50000 µg/mL [35]: 17 mm
diameter of the inhibition zone (DIZ) [36]: inactive
zone of inhibition at 50000 µg/mL [37]: 16 mm
